These results are taken from ChEMBL document CHEMBL1150294, “Synthesis of indirubin-N'-glycosides and their anti-proliferative activity against human cancer cell lines” (Bioorg Med Chem, 2008).

For orientation: IC50 means the concentration at which inhibition is half-maximal. A higher IC50 goes with weaker potency in that assay. What is called inhibition is the percentage by which the read-out fell short of the control. Lower therefore signals a weak effect.

One experiment has as its system MCF7. As to the kind of experiment: Antiproliferative activity against human MCF7 cells after 96 hrs by crystal violet assay. The class given is functional, cell-based. The following applies: MCF7, 96 h. In a few lines: (§1)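 Adherent lines from DSMZ grown in RPMI 1640 with 10% FCS plus penicillin G/streptomycin. Seeded at 1000 cells/well 24 h before dosing, with an untreated plate fixed at dosing as the time-zero reference. Compounds came from DMSO series, five concentrations at 0.1% final DMSO, eight wells each. Exposure was continuous for 96 h. Cells were glutaraldehyde-fixed, stained with 0.02% crystal violet, dye eluted in 70% ethanol, OD 570 nm. Results are corrected T/C% against time-zero.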

Experiment [1] can be described thus: Antiproliferative activity against human KYSE70 cells after 96 hrs by crystal violet assay. The class given is functional, cell-based. The following applies: KYSE-70, 96 h. The procedure, abridged:
as §1

The next experiment has as its system A-427. The experiment in a line: Antiproliferative activity against human A427 cells after 96 hrs by crystal violet assay. In kind it is functional, cell-based. The note with it: A-427, 96 h. In a few lines:
as §1

For experiment [2], the system named is 5637. As to the kind of experiment: Antiproliferative activity against human 5637 cells after 96 hrs by crystal violet assay. In kind it is functional, cell-based. The following applies: Homo sapiens, 5637, 96 h. The procedure, abridged:
as §1

Experiment [3] has as its system 5637. As to the kind of experiment: Growth inhibition of human 5637 cells at 12.5 uM after 96 hrs by crystal violet assay. The class given is functional. The note with it: Homo sapiens, 5637, 96 h. In a few lines:
as §1

A short description of experiment [4]: Growth inhibition of human KYSE70 cells at 12.5 uM after 96 hrs by crystal violet assay. In kind it is functional. The note with it: KYSE-70, 96 h. The procedure, abridged:
as §1

With `O=C1/C(=C2/C(=O)N([C@@H]3O[C@H](CO)[C@H](O)[C@H](O)[C@H]3O)c3ccccc32)Nc2ccccc21`, the IC50 in the experiment with MCF7 came to 25.8 µM; in experiment [1] it was 41.5 µM; with A-427 it was 13.2 µM; in the experiment on 5637 [2], 24.9 µM.

For the compound `C[C@@H]1O[C@H](N2C(=O)/C(=C3\Nc4ccc(Cl)cc4C3=O)c3ccccc32)[C@H](O)[C@H](O)[C@H]1O`, the IC50 was found to be 7.98 µM in the experiment with MCF7, 5.94 µM in experiment [1] and 8.23 µM with 5637 [2].

For the compound `Cc1cc(C)c2c(c1)N([C@H]1O[C@@H](C)[C@H](O)[C@@H](O)[C@H]1O)C(=O)/C2=C1\Nc2ccccc2C1=O`, the inhibition at 12.5 µM (in the experiment on 5637 [3]; in experiment [4]) was below 20% throughout. Also, the IC50 in the experiment with MCF7 is 6.16 µM; in experiment [1], above 12.5 µM; in the experiment with 5637 [2], above 12.5 µM.

As to `O=C1/C(=C2/C(=O)N([C@@H]3O[C@H](CO)[C@@H](O)[C@H](O)[C@H]3O)c3ccccc32)Nc2ccccc21`, the IC50 in the experiment on MCF7 came to 15.7 µM; in experiment [1], 28.9 µM; in the experiment with A-427 it was 11.8 µM; in the experiment with 5637 [2], 14.4 µM.

For `C[C@@H]1O[C@H](N2C(=O)/C(=C3\Nc4ccccc4\C3=N/O)c3ccccc32)[C@H](O)[C@H](O)[C@H]1O`, the IC50 with MCF7 worked out at 17 µM; in experiment [1], 15.4 µM; in the experiment on 5637 [2], 15.5 µM.

On to `C[C@@H]1O[C@H](N2C(=O)/C(=C3\Nc4ccccc4C3=O)c3ccccc32)[C@H](O)[C@H](O)[C@H]1O`, for which the IC50 in the experiment with MCF7 was 0.76 µM; in experiment [1] it was above 12.5 µM; in the experiment with A-427, above 12.5 µM; in the experiment on 5637 [2], above 12.5 µM.

In the case of `O=C1/C(=C2/C(=O)N([C@@H]3O[C@H](CO)[C@@H](O)[C@H](O)[C@@H]3O)c3ccccc32)Nc2ccccc21`, the IC50 came to 4.22 µM in the experiment with MCF7, 11.8 µM in experiment [1], 5.55 µM in the experiment on A-427 and 10.6 µM with 5637 [2].

For the compound `C[C@@H]1O[C@@H](N2C(=O)/C(=C3\Nc4ccccc4C3=O)c3ccccc32)[C@H](O)[C@H](O)[C@H]1O`, the inhibition at 12.5 µM (in the experiment with 5637 [3]; in experiment [4]) was below 20% in each case. For the same compound, the IC50 is 0.67 µM in the experiment with MCF7, above 25 µM in experiment [1], above 25 µM with A-427 and above 25 µM with 5637 [2].

In the case of `C[C@@H]1O[C@@H](N2C(=O)/C(=C3\Nc4ccc(Cl)cc4C3=O)c3ccccc32)[C@H](O)[C@H](O)[C@H]1O`, the half-maximal inhibitory concentration (IC50) with MCF7 is 6.96 µM; in experiment [1], 15.3 µM; in the experiment with 5637 [2], 12.9 µM.

For the compound `Nc1ncn([C@@H]2O[C@H](CO)[C@@H](O)[C@H]2O)c(=O)n1` [AZACITIDINE], the IC50 with MCF7 is 6.78 µM; in experiment [1], 1.59 µM; with A-427, 0.63 µM; in the experiment on 5637 [2], 1.73 µM.

On to `O=C(O)CCCc1ccc(N(CCCl)CCCl)cc1` [CHLORAMBUCIL], for which the IC50 is 18.4 µM with MCF7, 38.4 µM in experiment [1], 9.5 µM in the experiment with A-427 and 6.55 µM with 5637 [2].

Regarding `COc1cc([C@@H]2c3cc4c(cc3[C@@H](O[C@@H]3O[C@@H]5CO[C@@H](C)O[C@H]5[C@H](O)[C@H]3O)[C@H]3COC(=O)[C@H]23)OCO4)cc(OC)c1O` [ETOPOSIDE], the IC50 in the experiment with MCF7 turned out to be 0.5 µM; in experiment [1], 0.94 µM; in the experiment with A-427, 0.13 µM; with 5637 [2], 0.54 µM.
